rRNA inh HTS: inhibitors of bacterial rRNA selective over humanized ribosomes; E. coli WT GFP vs humanized-ribosome RFP mutants, fluorescence, 24 h; hits give low values; DMSO median 0, no signal -100; GFP signal change (wild-type ribosome), % (test concentration not listed); 1.6% of 350,000 active; AID 720706;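 active = significant combined selectivity score with lowered wild-type GFP, culture density cut under 30%, mutant RFP and density less affected; inactive = any of these conditions unmet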
SIRT5 inh: blocks human SIRT5 desuccinylation of peptide; AID 652115; inhibition, % at 15 µM; Purified SirT5, succinyl-peptide AMC, trypsin-coupled fluorescence; 1.1% of 330,000 active; Q9NXA8; in the data active = inhibition above about 15%
Target sequence (Q9NXA8 whole entry, looked up): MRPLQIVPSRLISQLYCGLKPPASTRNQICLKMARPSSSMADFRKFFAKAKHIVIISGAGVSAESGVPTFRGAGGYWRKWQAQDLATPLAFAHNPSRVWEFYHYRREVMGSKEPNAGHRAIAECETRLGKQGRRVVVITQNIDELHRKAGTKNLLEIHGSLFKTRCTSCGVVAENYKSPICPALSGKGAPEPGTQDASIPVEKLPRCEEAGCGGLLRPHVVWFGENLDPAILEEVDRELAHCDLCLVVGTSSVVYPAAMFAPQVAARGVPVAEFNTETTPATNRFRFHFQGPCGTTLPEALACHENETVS
E-sel inducer: induces E-selectin expression in human endothelial cells. HUVEC E-selectin immunofluorescence imaging; normalized: neutral wells 0, TNF-alpha wells 100. AID 686992. 0.37% of 260,000 active. activation, % at 7.58 µM;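 active = mean E-selectin-positive cell signal at least 10% of the positive control, reached in at least 60% of replicates, without over 20% cell loss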
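Read-out basis: % PE-positive cells; Test system: HUVEC primary endothelial cells; Technique: immunofluorescence imaging; Dosing: single-point compound dose.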
ERAP1 HTS inh: ERAP1 (human) enzyme inhibition | Q9NZ08 | recombinant ERAP1, Leu-AMC fluorescence, 60 min | inhibition, % at 10.7 µM | 0.15% of 340,000 active | AID 652197;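 active = mean replicate inhibition of at least 30%, or all replicates individually reaching that 30% level; inactive = mean below 30% and not every replicate reaching it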;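 note: 0% = neutral control wells and 100% = L-leucinethiol positive control wells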
S100A4 MyoIIA: blocks human S100A4 binding to myosin IIA peptide | inhibition, % at 10.7 µM | 0.14% of 360,000 active | S100A4/TAMRA-MyoIIA peptide fluorescence polarization;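 active = mean inhibition of at least 70% across replicates, with every replicate also reaching that level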
Target sequence (P26447 whole entry, looked up): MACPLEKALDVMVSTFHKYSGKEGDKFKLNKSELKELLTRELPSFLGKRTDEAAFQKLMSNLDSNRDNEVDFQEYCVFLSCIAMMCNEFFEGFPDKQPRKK
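Assay system: human S100A4 monomer with TAMRA-labelled myosin IIA peptide / Buffer or medium: Calcium-containing HEPES buffer, pH 7.2 / Reagent: TAMRA-labelled myosin IIA heavy-chain peptide probe, 5 nM / Compound: one dose per compound / Timing: polarization read 5 min after assay mix addition, stable 5–60 min / Benchmarks: neutral control DMSO, positive control TFP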
AF4-AF9 inh: inhibitors of human MLL-AF4/AF9 interaction | inhibition, % at 10 µM | 0.47% of 350,000 active | AlphaScreen, biotin-AF4 peptide binding to FLAG-AF9 | P42568 | AID 651704;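 active = every replicate reaching a set inhibition limit, whatever the replicate mean, cut at about 25% in these data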;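 note: 0% = plate neutral control median and 100% = total signal loss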
* hit, by the source's call; nt = no result shown; ! = a repeat was not active. This is a sample that favours compounds with a hit; in the whole collection about 3.4% have one here.

SMILES | rRNA inh HTS | SIRT5 inh | E-sel inducer | ERAP1 HTS inh | S100A4 MyoIIA | AF4-AF9 inh
O=C(Nc1nnc(-c2ccncc2)o1)c1ccccc1 | -35* | 2 | nt | 2 | -13 | 0
Cc1ccc2nc3c(c(Nc4ccc(O)cc4)c2c1)CCC3 | -10 | -3 | nt | -2 | -4 | 15
Cc1cc(C)n2nc(C(=O)Nc3ccc(N4CCOCC4)cc3)nc2n1 | 0 | -2 | nt | 59* | -4 | nt
CC(C)NC(=O)Nc1ccc2c(c1)C(=O)N([C@H](C)CO)C[C@H](C)[C@@H](CN(C)Cc1ccc(C(F)(F)F)cc1)O2 | 2 | 10 | 20 | 0 | 7 | 1
CCOc1ccccc1NC(=O)NNS(=O)(=O)c1cc(C)ccc1C | -21 | -1 | 1 | 1 | -10 | -1
COc1cccc(CNC(=O)[C@H]2[C@H](CO)[C@H]3Cn4c(ccc(-c5cccnc5)c4=O)[C@H]3N2C)c1 | 5 | -5 | -2 | -1 | 14 | 3
C[C@@H]1CN([C@H](C)CO)C(=O)c2cc(NS(=O)(=O)c3ccc(F)cc3)ccc2O[C@@H](C)CCCCO[C@@H]1CN(C)C(=O)NC1CCCCC1 | -2 | 9 | 0 | -3 | 120* | -4
c1ccc(CN2CCC(Nc3nc(-c4cccnc4)nc4ccccc34)CC2)cc1 | -33* | -2 | 0 | -43 | -3 | 9
O=C(Nc1ccccc1F)N[C@@H]1CC[C@H](CCNC(=O)C2CCOCC2)O[C@H]1CO | 2 | -6 | 0 | -1 | 24 | -1
COc1ccccc1NC(=S)N1CCCCCC1 | 4 | 0 | 65* | -3 | 5 | -1
CC(C)NC(=O)Nc1ccc2c(c1)C(=O)N([C@H](C)CO)C[C@H](C)[C@@H](CN(C)Cc1ccc(Oc3ccccc3)cc1)O2 | 2 | 2 | 0 | 1 | -8 | 4
C[C@H](CO)N1C[C@H](C)[C@H](CN(C)S(=O)(=O)c2ccc(F)cc2)Oc2ncc(C#Cc3ccc(C(F)(F)F)cc3)cc2C1=O | 4 | 7 | 0 | 0 | 7 | -3
Brc1ccc(Nc2nc(-c3cccnc3)cs2)cc1 | -24* | 1 | 13 | 4 | -1 | 1
C[C@@H]1CN([C@H](C)CO)C(=O)c2cccc(NS(=O)(=O)c3cn(C)cn3)c2O[C@@H]1CN(C)C(=O)Nc1ccc(F)cc1 | -2 | 1 | 21 | -1 | 23 | -4
CCOc1ccc(CCNS(=O)(=O)c2cn(C)cn2)cc1OCC | -3 | 33* | 0 | -2 | -1 | 0
CCCNC(=O)[C@@H]1[C@@H](CO)[C@@H]2Cn3c(ccc(-c4ccccc4)c3=O)[C@H]1N2C(=O)CC | 1 | -28 | 0 | 0 | 7 | -4
C[C@H](CO)N1C[C@H](C)[C@H](CN(C)Cc2ccncc2)Oc2ncc(C#CCN(C)C)cc2C1=O | 5 | 41*! | 1 | 2 | 6 | -2
O=C(CC1CC1)N[C@H]1CC[C@H](CCNS(=O)(=O)c2ccc(Cl)cc2)O[C@@H]1CO | -9 | -3 | 0 | -1 | -10 | -2
CC1=C(C(=O)N(C)C)CC(CC(=O)NCC2CCCCC2)C(=O)N1CCC1=CCCCC1 (centres undefined) | nt | -5 | nt | -1 | -2 | -5
Cc1cc(C(=O)Nc2cccc3c2O[C@H](CN(C)Cc2ccncc2)[C@@H](C)CN([C@H](C)CO)C3=O)n(C)n1 | 0 | 1 | nt | 4 | -6 | -2
C[C@H]1CCCCO[C@@H](CN(C)CC2CCCCC2)[C@@H](C)CN([C@@H](C)CO)C(=O)c2cc(NC(=O)CCCN(C)C)ccc2O1 | 2 | nt | 0 | nt | nt | nt
O=c1[nH]c2ccccc2cc1CN(Cc1cccnc1)S(=O)(=O)c1ccc(Cl)cc1 | -45* | 0 | nt | 3 | 5 | -2
O=C(CSc1ccc(-c2ccccn2)nn1)N1CCCCC1 | -7 | 15* | 0 | 0 | 2 | -1
OC(COC(c1ccccc1)c1ccccc1)CN1CCOCC1 (centres undefined) | 5 | -3 | 72* | -4 | -4 | -1
CCCCCC[N+](C)(C)CC/C=C1/c2ccccc2Sc2ccc(Cl)cc21 | -46 | -6 | 0 | 14 | -2 | 22
SMILES | rRNA inh HTS | SIRT5 inh | E-sel inducer | ERAP1 HTS inh | S100A4 MyoIIA | AF4-AF9 inh
COc1ccc(CC(=O)NCC2CCCN(Cc3ccc(OC(F)(F)F)cc3)C2)cc1 (centres undefined) | nt | 21* | nt | -3 | -7 | 1
Cc1cccc(C2c3[nH]c4ccccc4c3CCN2Cc2cccn2-c2ncccn2)c1 (centres undefined) | -5 | -5 | 2 | -3 | -5 | 31*
Cc1ccc(Cc2c(C)nc3nc(SCC(=O)NCCCN4CCCCCC4)nn3c2C)cc1 | 0 | -5 | 2 | 4 | 0 | 33*
CCN(CC)CCN(C(=O)c1c(F)cccc1F)c1nc2cc(C)cc(C)c2s1 | -31* | -5 | -2 | nt | 3 | 13
C[C@H]1CCCCO[C@@H](CN(C)C(=O)NC2CCCCC2)[C@@H](C)CN([C@@H](C)CO)C(=O)c2cc(NS(C)(=O)=O)ccc2O1 | 0 | nt | nt | nt | nt | nt
C[C@H](CO)N1C[C@H](C)[C@@H](CN(C)C(=O)Cc2ccccn2)Oc2ncc(-c3cncnc3)cc2C1=O | -7 | 2 | -1 | -1 | 7 | -2
Clc1cccc(OCCOCCN2CCNCC2)c1Cl | -16* | -4 | 0 | 4 | 2 | 13
Cc1c(C(=O)N2CCOCC2)c(S(=O)(=O)Nc2ccccc2)c(C)n1C | 16 | 19* | nt | 7 | -6 | 0
CCCN(C)C[C@H]1Oc2cc(C#Cc3cccc(F)c3)ccc2S(=O)(=O)N([C@@H](C)CO)C[C@H]1C | -2 | -1 | -1 | -3 | 10 | 5
Cc1ccc(-c2ccccc2[C@@H]2[C@H](C#N)N(C(=O)Cc3cccnc3)[C@H]2CO)cc1 | -7 | 6 | 0 | 2 | 8 | 0
C[C@@H]1CN([C@H](C)CO)C(=O)c2cccc(NS(=O)(=O)c3ccccc3)c2O[C@H]1CN(C)Cc1ccc(-c2ccccc2)cc1 | 1 | 3 | 1 | -5 | -8 | 5
C[C@H]1CN([C@@H](C)CO)C(=O)Cc2cc(NS(C)(=O)=O)ccc2O[C@H]1CN(C)C(=O)Nc1ccc(F)cc1 | 1 | -1 | -3 | -1 | 1 | -4
